Test results from ChEMBL document CHEMBL1255292, “New active drugs against liver stages of Plasmodium predicted by molecular topology” (Antimicrob Agents Chemother, 2008).
pIC50: −log10 of the molar value.

Columns and labels:
[1] = Cytotoxicity against Hepatocyte cells assessed as cell viability by MTT assay; assay type: cell-based; details: hepatocytes; read-out: TC50 (the source's name)
How it was run: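 MTT assay in mouse hepatocyte cultures prepared as for infection. Drugs at eight concentrations from 6.4 x 10–3 to 100 µM, triplicate wells. MTT 0.5 mg/ml (final) added for 4 h at 37°C, cells taken up in ethanol/DMSO 50/50, absorbance 550 nm with 620 nm reference. Viability expressed as percent of drug-free controls; TC50 by linear regression.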

Plasmodium yoelii yoelii = assay: Antimicrobial activity against Plasmodium yoelii 265 liver infected in mammalian hepatocytes after 48 hrs; assay type: functional, organism-based; details: Plasmodium yoelii, 265, Hepatocyte
[2] = Selectivity index, ratio of TC50 for hepatocytes to IC50 for Plasmodium yoelii; set-up: species or system Hepatocyte
How it was run: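 SI calculated as hepatocyte TC50 (MTT, mouse hepatocytes) divided by liver-stage IC50 against P. yoelii yoelii, both measured in this work.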

Plasmodium falciparum = assay: Antimicrobial activity against Plasmodium falciparum NF54 schizonts in mammalian hepatocytes after 96 hrs; assay type: functional, organism-based; details: NF54, Hepatocyte
How it was run: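 Primary hepatocytes isolated by collagenase perfusion, 10^5 cells per chamber-slide well, held 24 h at 37°C, 4% CO2, then infected with 9 x 10^4 NF54 sporozoites dissected from salivary glands of infected Anopheles stephensi. Drugs added at infection to duplicate cultures, seven concentrations from 1 x 10^-6 to 30 µM, renewed daily. Methanol-fixed; HSPi72 serum with FITC anti-mouse IgG; schizonts counted; IC50 by linear regression.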

Structure (SMILES)	CC50 [1] [µM]	pIC50 (Plasmodium yoelii yoelii)	Selectivity Index [2]	pIC50 (Plasmodium falciparum)
CC(C)(C)NC(=O)[C@@H]1CN(Cc2cccnc2)CCN1C[C@@H](O)C[C@@H](Cc1ccccc1)C(=O)N[C@H]1c2ccccc2C[C@H]1O	8.77	5.30		
O=C1C(O)=C([C@H]2CC[C@H](c3ccc(Cl)cc3)CC2)C(=O)c2ccccc21 [ATOVAQUONE]	16.5	7.24	289	
CC(C)Nc1cccnc1N1CCN(C(=O)c2cc3cc(NS(C)(=O)=O)ccc3[nH]2)CC1 [DELAVIRDINE]	> 100	9.07	>118000	
CC(CCc1ccc(O)cc1)NCCc1ccc(O)c(O)c1 (stereo unspecified) [DOBUTAMINE]	> 100	8.43	>27000	
CC[C@H](C)[C@H](NC(=O)[C@H]([C@@H](C)CC)N(C)C(C)=O)C(=O)N[C@H](C(=O)N[C@@H](CC(C)C)C(=O)[C@@]1(C)CO1)[C@@H](C)O [EPOXOMYCIN]	47.3	5.40	11.97	
COC(=O)Nc1nc2cc(Sc3ccccc3)ccc2[nH]1 [FENBENDAZOLE]	> 100	4.52	>3.33	
C=CC(C)(C)c1cc(/C=C/C(=O)c2ccc(O)cc2)c(OC)cc1O [LICOAGROCHACONE A]	63.4	9.03	68300	
COCC(=O)O[C@]1(CCN(C)CCCc2nc3ccccc3[nH]2)CCc2cc(F)ccc2[C@@H]1C(C)C [MIBEFRADIL]	67.9	9.06	77000	
Clc1ccc(COC(Cn2ccnc2)c2ccc(Cl)cc2Cl)c(Cl)c1 (stereo unspecified) [MICONAZOLE]	70.4	8.69	34700	
CC[C@@]1([C@@H]2O[C@@H]([C@H]3O[C@@](O)(CO)[C@H](C)C[C@@H]3C)C[C@@H]2C)CC[C@H]([C@]2(C)CC[C@]3(C[C@H](O)[C@@H](C)[C@@H]([C@@H](C)[C@@H](OC)[C@H](C)C(=O)O)O3)O2)O1 [MONENSIN]	> 32	> 12.00	>32000000	> 12.00
CO[C@@H]1C[C@@H](C[C@H]2CC[C@H](C)[C@H]([C@@H](C)C(=O)O)O2)O[C@]2(O[C@](C)([C@H]3CC[C@@](C)([C@@H]4O[C@@H]([C@H]5O[C@@](O)(CO)[C@H](C)C[C@@H]5C)C[C@@H]4C)O3)C[C@H]2C)[C@@H]1C [NIGERICIN]	13.2	> 12.00	>13200000	> 12.00
CC(Cc1ccc(O)c(O)c1)C(C)Cc1ccc(O)c(O)c1 (stereo unspecified) [NORDIHYDROGUAIARETIC ACID]	> 100	4.52	>3.33	
COc1cc(NC(C)CCCN)c2ncccc2c1 (stereo unspecified) [PRIMAQUINE]	12.5			
CCN(CC)CCCC(C)Nc1c2ccc(Cl)cc2nc2ccc(OC)cc12 (stereo unspecified) [QUINACRINE]	> 11.6	4.52	>0.38	
CC(N)C12CC3CC(CC(C3)C1)C2 (stereo unspecified) [RIMANTADINE]	> 100	7.45	>3.33	
CC(C)c1nc(CN(C)C(=O)N[C@H](C(=O)N[C@@H](Cc2ccccc2)C[C@H](O)[C@H](Cc2ccccc2)NC(=O)OCc2cncs2)C(C)C)cs1 [RITONAVIR]		7.47		
CCOC(=O)NC(=S)Nc1ccccc1NC(=S)NC(=O)OCC [THIOPHANATE]	> 100	4.52	>3.33	
CC[C@]1(O)C[C@@H]2CN(CCc3c([nH]c4ccccc34)[C@@](C(=O)OC)(c3cc4c(cc3OC)N(C)[C@H]3[C@@](O)(C(=O)OC)[C@H](OC(C)=O)[C@]5(CC)C=CCN6CC[C@]43[C@@H]65)C2)C1 [VINBLASTINE]	54.5	5.10	6.85	
